Experimental data taken from ChEMBL document CHEMBL4346672, “Antimicrobial and KPC/AmpC inhibitory activity of functionalized benzosiloxaboroles” (Eur J Med Chem, 2019).
In brackets after ≈: the same amount, converted by molar mass. Activity calls are given as the source filed them. No cut-off for these calls is given here.

Experiments:
[1] = system: Klebsiella pneumoniae 700603; experiment: Inhibition of extended-spectrum beta lactamase in Klebsiella pneumoniae ATCC 700603 assessed as potentiation of ceftazidime-induced antibacterial activity by measuring diameter of zone inhibition at 0.3 mg incubated for 18 hrs in presence of 10 ug ceftazidime by CLSI disc diffusion method (Rvb=13 mm)
Procedure, shortened: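 EUCAST ESBL combination disc test on Mueller-Hinton agar. Zones were compared between a ceftazidime or cefotaxime disc alone and the same disc plus agent at 0.3 mg per disc. Clavulanic acid discs at 0.01 mg per disc served as reference. Plates were incubated at 35 °C for 18 h. A difference of at least 5 mm was counted as inhibition.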

Enterobacter cloacae [2] = experiment: Antibacterial activity against Enterobacter cloacae DSM 6234 measured after 18 hrs by CLSI broth dilution method; format: functional; conditions: DSM 6234, 18 h
Procedure, shortened: (§1)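 Broth MIC in Mueller-Hinton II broth following CLSI, compounds dissolved in DMSO. Strains subcultured twice on tryptic soy agar before testing. Growth read after 35 °C, 18 h.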

Serratia marcescens [3] = experiment: Antibacterial activity against Serratia marcescens ATCC 13880 assessed as fold reduction of MIC in presence of efflux pump inhibitor PAbetaN incubated for 18 hrs by broth microdilution method; format: functional
Procedure, shortened: (§2)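 MICs determined with and without PAβN at 50 mg/L in Mueller-Hinton broth containing 1 mM MgSO₄. 2-fold serial dilutions per CLSI. Fold change taken from the paired MICs after 35 °C, 18 h.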

Klebsiella pneumoniae [4] = conditions: ATCC 13883
Saccharomyces cerevisiae = experiment: Antifungal activity against Saccharomyces cerevisiae ATCC 9763 diameter of zone inhibition incubated for 24 hrs by CLSI disc diffusion method; format: functional
Procedure, shortened: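 Disc-diffusion run on Mueller-Hinton II agar with 2% glucose and 0.5 mg/L methylene blue, using compounds in DMSO. Yeast was precultured on Sabouraud dextrose agar (24–48 h, 30 °C). Zones read after 24 h at 35 °C.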

Enterobacter cloacae [5] = experiment: Antibacterial activity against Enterobacter cloacae DSM 6234 assessed as diameter of zone inhibition measured after 18 hrs by CLSI disc diffusion method; format: functional
Procedure, shortened: (§3)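 Disc diffusion on Mueller-Hinton II agar. Compounds dissolved in DMSO. Strains stored at -80 °C and subcultured twice on tryptic soy agar before testing. Inhibition zones read after 35 °C, 18 h.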

Escherichia coli [6] = experiment: Antibacterial activity against Escherichia coli ATCC 25922 measured after 18 hrs by CLSI broth dilution method; format: functional; conditions: ATCC 25922, 18 h; procedure, shortened: as §1
Pseudomonas aeruginosa = experiment: Antibacterial activity against Pseudomonas aeruginosa ATCC 27853 assessed as fold reduction of MIC in presence of efflux pump inhibitor PAbetaN incubated for 18 hrs microdilution method; format: functional; procedure, shortened: as §2
Burkholderia cepacia = experiment: Antibacterial activity against Burkholderia cepacia ATCC 25416 measured after 18 hrs by CLSI broth dilution method; format: functional; conditions: ATCC 25416, 18 h; procedure, shortened: as §1
[7] = molecular target: Class A carbapenemase KPC-2 (Escherichia coli) (UniProt A8DS27); experiment: Inhibition of beta lactamase KPC-2 in Escherichia coli 76 assessed as potentiation of ceftazidime-induced antibacterial activity by measuring ceftazidime MIC at 16 mg/L incubated for 18 hrs by broth dilution method (reference value: >[…] mg/L)
Pichia kudriavzevii = experiment: Antifungal activity against Candida krusei ATCC 6258 assessed as diameter of zone inhibition incubated for 24 hrs by CLSI disc diffusion method; format: functional
Procedure, shortened: (§4)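 Yeast disc diffusion on Mueller-Hinton agar supplemented with 2% glucose and 0.5 mg/L methylene blue. Compounds in DMSO. Yeasts subcultured on Sabouraud dextrose agar before testing. Zones read after 35 °C, 24 h.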

Enterobacter cloacae [8] = experiment: Antibacterial activity against Enterobacter cloacae DSM 6234 assessed as fold reduction of MIC in presence of efflux pump inhibitor PAbetaN incubated for 18 hrs by broth microdilution method; format: functional; procedure, shortened: as §2
Escherichia coli [9] = experiment: Inhibition of beta lactamase CMY-2 in Escherichia coli 77 assessed as potentiation of ceftazidime-induced antibacterial activity by measuring ceftazidime MIC at 16 mg/L incubated for 18 hrs by broth dilution method (reference value: […] mg/L)
[10] = system: Stenotrophomonas maltophilia; experiment: Antibacterial activity against Stenotrophomonas maltophilia ATCC 13637 assessed as diameter of zone inhibition measured after 18 hrs by CLSI disc diffusion method; format: functional; procedure, shortened: as §3
Serratia marcescens [11] = experiment: Antibacterial activity against Serratia marcescens ATCC 13880 measured after 18 hrs by CLSI broth dilution method; format: functional; conditions: ATCC 13880, 18 h; procedure, shortened: as §1
Acinetobacter baumannii = experiment: Antibacterial activity against Acinetobacter baumannii ATCC 19606 assessed as fold reduction of MIC in presence of efflux pump inhibitor PAbetaN incubated for 18 hrs by broth microdilution method; format: functional; procedure, shortened: as §2
Candida tropicalis = experiment: Antifungal activity against Candida tropicalis IBA 171 assessed as diameter of zone inhibition incubated for 24 hrs by CLSI disc diffusion method; format: functional; procedure, shortened: as §4
Klebsiella pneumoniae [12] = experiment: Inhibition of beta lactamase KPC-3 in Klebsiella pneumoniae 83 assessed as potentiation of ceftazidime-induced antibacterial activity by measuring ceftazidime MIC at 16 mg/L incubated for 18 hrs by broth dilution method (reference value: >[…] mg/L)
Enterococcus faecalis [13] = experiment: Antibacterial activity against Enterococcus faecalis ATCC 29212 assessed as diameter of zone inhibition measured after 18 hrs by CLSI disc diffusion method; format: functional; procedure, shortened: as §3
[14] = system: Staphylococcus epidermidis; experiment: Antibacterial activity against Staphylococcus epidermidis ATCC 12228 measured after 18 hrs by CLSI broth dilution method; format: functional; conditions: ATCC 12228, 18 h; procedure, shortened: as §1
Staphylococcus aureus [15] = experiment: Antibacterial activity against Staphylococcus aureus ATCC 6538P assessed as diameter of zone inhibition measured after 18 hrs by CLSI disc diffusion method; format: functional; procedure, shortened: as §3
[16] = system: Staphylococcus epidermidis; experiment: Bactericidal activity against Staphylococcus epidermidis ATCC 12228 measured after 18 hrs by CLSI broth dilution method; format: functional; conditions: ATCC 12228, 18 h
Procedure, shortened: (§5)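 Strains stored at -80 °C and subcultured twice on tryptic soy agar before testing. Compounds dissolved in DMSO. […] MBC then determined per CLSI recommendations.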

Staphylococcus aureus [17] = experiment: Bactericidal activity against Staphylococcus aureus ATCC 6538P measured after 18 hrs by CLSI broth dilution method; format: functional; procedure, shortened: as §5
Enterococcus faecalis [18] = experiment: Bactericidal activity against Enterococcus faecalis ATCC 29212 measured after 18 hrs by CLSI broth dilution method; format: functional; conditions: ATCC 29212, 18 h; procedure, shortened: as §5
[19] = Cytotoxicity against human MRC5 cells assessed as cell viability at 32 ug/ml incubated for 72 hrs by MTT assay; format: cell-based; conditions: read-out: Activity
Procedure, shortened: (§6)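 MRC-5 pd30 human fibroblasts grown in MEM with 10% FBS, 2 mM L-glutamine, penicillin/streptomycin and 1% non-essential amino acids at 37 °C, 5% CO2. Exponentially growing cells trypsinized and seeded at 8×10^3 cells/well, then dosed 18 h later with 2-fold dilutions (0.5% DMSO final) for 72 h. MTT (1 mg/ml final) added for 1 h at 37 °C, formazan dissolved in DMSO, OD read at 570 nm. Four replicates, expressed as % viable versus control.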

[20] = Cytotoxicity against human MRC5 cells assessed as cell viability at 8 ug/ml incubated for 72 hrs by MTT assay; format: cell-based; conditions: read-out: Activity; procedure, shortened: as §6
[21] = Cytotoxicity against human MRC5 cells assessed as cell viability at 16 ug/ml incubated for 72 hrs by MTT assay; format: cell-based; conditions: read-out: Activity; procedure, shortened: as §6
[22] = Cytotoxicity against human MRC5 cells assessed as cell viability at 1 ug/ml incubated for 72 hrs by MTT assay; format: cell-based; conditions: read-out: Activity; procedure, shortened: as §6

Compound | inhibition zone (IZ) [1] [mm] | MIC (Enterobacter cloacae [2]) [µg/mL] | fold change (FC) (Serratia marcescens [3]) | DIZ (Klebsiella pneumoniae [4]) | diameter of the inhibition zone (DIZ) (Saccharomyces cerevisiae) | diameter of the inhibition zone (DIZ) (Enterobacter cloacae [5]) | MIC (Escherichia coli [6]) [µg/mL] | fold change (FC) (Pseudomonas aeruginosa) | MIC (Burkholderia cepacia) [µg/mL] | MIC [7] [µg/mL] | diameter of the inhibition zone (DIZ) (Pichia kudriavzevii) | fold change (FC) (Enterobacter cloacae [8]) | MIC (Escherichia coli [9]) [µg/mL] | diameter of the inhibition zone (DIZ) [10] | MIC (Serratia marcescens [11]) [µg/mL] | fold change (FC) (Acinetobacter baumannii) | diameter of the inhibition zone (DIZ) (Candida tropicalis) | diameter of the inhibition zone (DIZ) (Enterococcus faecalis [13]) | MIC [14] [µg/mL] | diameter of the inhibition zone (DIZ) (Staphylococcus aureus [15]) [mm] | further results
C[Si]1(C)OB(O)c2c(F)c(F)c(F)c(F)c21 | 13 | > 400 | 4 | inactive | 35 mm | inactive | > 400 | 16 | > 400 | > 64 | 13 mm | 32 | 16 | 25 mm | > 400 | 4 | 13 mm | 11 mm | 100 (≈ 400 µM) | 17 | MIC (Klebsiella pneumoniae [12]): > 64 µg/mL
C[Si]1(C)OB(O)c2cc(C=O)cc(F)c21 |  | > 400 | 8 | inactive | inactive | inactive | > 400 | 4 | > 400 |  | inactive | 16 |  | inactive | > 400 | 4 | inactive | inactive | 50 (≈ 223 µM) | 22 | MBC [16]: 200 µg/mL (≈ 893 µM); MBC (Staphylococcus aureus [17]): 100 µg/mL (≈ 446 µM)
C[Si]1(C)OB(O)c2ccc(C(F)(F)F)cc21 |  | > 400 | 2 | inactive | 15 mm | inactive | > 400 | 8 | > 400 |  | 13 mm | 16 |  | 14 mm | > 400 | 16 | 13 mm | 12 mm | 25 (≈ 102 µM) | 20 | MBC (Enterococcus faecalis [18]): 50 µg/mL (≈ 203 µM); MBC [16]: 50 µg/mL (≈ 203 µM); MBC (Staphylococcus aureus [17]): 100 µg/mL (≈ 406 µM)
C[Si]1(C)OB(O)c2ccc(F)c(F)c21 | 13 | > 400 | 8 | inactive | 30 mm | inactive | > 400 | 32 | > 400 | > 64 | 17 mm | 32 | 16 | 13 mm | > 400 | 4 | 12 mm | inactive | 50 (≈ 234 µM) | 32 | viability at 72 h, 32 ug/ml [19]: 74%; viability at 72 h, 8 ug/ml [20]: 111%; viability at 72 h, 16 ug/ml [21]: 99%; viability at 72 h, 1 ug/ml [22]: 114%; MIC (Klebsiella pneumoniae [12]): > 64 µg/mL
C[Si]1(C)OB(O)c2cc3c(c(F)c21)COB3O | 13 | > 400 | 16 | inactive | inactive | inactive | 400 (≈ 1590 µM) | 8 | > 400 | > 64 | inactive | 64 | 16 | 14 mm | > 400 | 8 | inactive | 18 mm | 6.25 (≈ 24.8 µM) | 20 | viability at 72 h, 32 ug/ml [19]: 54.3%; viability at 72 h, 8 ug/ml [20]: 105%; MBC [16]: 400 µg/mL (≈ 1590 µM); viability at 72 h, 16 ug/ml [21]: 100%; MBC (Staphylococcus aureus [17]): 400 µg/mL (≈ 1590 µM); viability at 72 h, 1 ug/ml [22]: 112%; MIC (Klebsiella pneumoniae [12]): > 64 µg/mL
C[Si]1(C)OB(O)c2c(F)c3c(c(F)c21)B(O)OC3 | 13 | 200 (≈ 741 µM) | 16 | inactive | inactive | 17 mm | 200 (≈ 741 µM) | 8 | 50 (≈ 185 µM) | > 64 | inactive | 8 | 32 | 15 mm | 400 (≈ 1480 µM) | 8 | inactive | 28 mm | 6.25 (≈ 23.2 µM) | 30 | MIC (Klebsiella pneumoniae [12]): 64 µg/mL
C[Si]1(C)OB(O)c2ccc(Cl)c(Cl)c21 |  | > 400 | 32 | inactive | 36 mm | inactive | 400 (≈ 1620 µM) | 64 | > 400 |  | 29 mm | 64 |  | 13 mm | > 400 | 8 | 31 mm | 21 mm | 6.25 (≈ 25.3 µM) | 23 | MBC (Enterococcus faecalis [18]): 400 µg/mL (≈ 1620 µM); MBC [16]: 50 µg/mL (≈ 202 µM); MBC (Staphylococcus aureus [17]): 100 µg/mL (≈ 405 µM)
